The values that follow come from article PMC2746395 (Journal of medicinal chemistry, 2009).

For data set [1], the target named is human NET (hNET) (Homo sapiens, UniProt P23975). In words: In vitro competition binding vs [3H]nisoxetine in transfected HEK-293 cells.
The subject of data set [2] is NET. To be noted: cited from earlier work.
In data set [3] the test system is NET. To be noted: rats, 60 min post injection; cited from earlier work.
The subject of data set [4] is NET. To be noted: cynomolgus monkeys and human; cited from earlier work.
Data set [5] concerns the target T1, NET (Macaca mulatta, UniProt Q9MYW8). Put plainly: MicroPET imaging in anesthetized rhesus monkeys. The format is in vivo, rhesus monkey. The note with it: for Peak ratio of uptake cerebellum to caudate / Peak ratio of uptake midbrain to caudate / Peak ratio of uptake thalamus to caudate: time not stated; for time of peak uptake in all regions of interest: followed by fast washout.

In data set [6] the target is T1, NET. Put plainly: PET imaging in awake rhesus monkeys. Format: in vivo, rhesus monkey. To be noted: for effect of isoflurane anesthesia / awake state on binding kinetics: awake vs anesthetized monkeys.
Data set [7] can be described thus: Lipophilicity measurement. Format: physicochemical. To be noted: relative to 1. In short, it runs like this: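 Radiolabeled test compound (~5–10 µCi) was added to 2 mL 1-octanol plus 2 mL 0.02 M sodium phosphate buffer (pH 7.4), vortexed 10 min at room temperature, then centrifuged 5 min. A 0.5 mL sample of each layer was gamma-counted and decay corrected. log P7.4 = log(octanol counts/buffer counts) per replicate; three replicates averaged.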

Data set [8] has as its target human SERT (hSERT) (Homo sapiens, UniProt P31645). In words: In vitro competition binding vs [3H]citalopram in transfected HEK-293 cells. To be noted: Ki ratio relative to 1.
[9] abbreviates: after injection, baseline, anesthetized.
[10] abbreviates: postinjection, baseline, anesthetized.

“Also recorded” adds a separate entry of the source.

T1 sequence (Q9MYW8 1-617): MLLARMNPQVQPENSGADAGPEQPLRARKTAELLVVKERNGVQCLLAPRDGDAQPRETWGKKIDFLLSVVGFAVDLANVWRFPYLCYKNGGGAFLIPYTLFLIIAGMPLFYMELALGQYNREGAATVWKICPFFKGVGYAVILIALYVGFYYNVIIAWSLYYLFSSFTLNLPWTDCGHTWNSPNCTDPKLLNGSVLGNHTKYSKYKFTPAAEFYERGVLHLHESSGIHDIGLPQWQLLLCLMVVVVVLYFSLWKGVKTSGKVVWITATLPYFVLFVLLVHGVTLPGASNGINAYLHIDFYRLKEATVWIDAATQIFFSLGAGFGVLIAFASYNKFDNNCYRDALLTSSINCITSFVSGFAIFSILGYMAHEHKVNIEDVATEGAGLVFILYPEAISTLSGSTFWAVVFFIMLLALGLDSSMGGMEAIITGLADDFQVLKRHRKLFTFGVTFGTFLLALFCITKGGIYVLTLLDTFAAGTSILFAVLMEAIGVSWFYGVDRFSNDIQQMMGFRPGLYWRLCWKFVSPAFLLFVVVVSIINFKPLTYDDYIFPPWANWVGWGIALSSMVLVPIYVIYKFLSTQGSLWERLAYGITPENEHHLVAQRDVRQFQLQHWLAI
human NET (hNET), sequence (P23975 whole entry): as the sequence (Q9MYW8 1-617) above, with S15N, A19T, V246I, I410V, I427V, G452S, V606I counted along it
human SERT (hSERT), sequence (P31645 whole entry): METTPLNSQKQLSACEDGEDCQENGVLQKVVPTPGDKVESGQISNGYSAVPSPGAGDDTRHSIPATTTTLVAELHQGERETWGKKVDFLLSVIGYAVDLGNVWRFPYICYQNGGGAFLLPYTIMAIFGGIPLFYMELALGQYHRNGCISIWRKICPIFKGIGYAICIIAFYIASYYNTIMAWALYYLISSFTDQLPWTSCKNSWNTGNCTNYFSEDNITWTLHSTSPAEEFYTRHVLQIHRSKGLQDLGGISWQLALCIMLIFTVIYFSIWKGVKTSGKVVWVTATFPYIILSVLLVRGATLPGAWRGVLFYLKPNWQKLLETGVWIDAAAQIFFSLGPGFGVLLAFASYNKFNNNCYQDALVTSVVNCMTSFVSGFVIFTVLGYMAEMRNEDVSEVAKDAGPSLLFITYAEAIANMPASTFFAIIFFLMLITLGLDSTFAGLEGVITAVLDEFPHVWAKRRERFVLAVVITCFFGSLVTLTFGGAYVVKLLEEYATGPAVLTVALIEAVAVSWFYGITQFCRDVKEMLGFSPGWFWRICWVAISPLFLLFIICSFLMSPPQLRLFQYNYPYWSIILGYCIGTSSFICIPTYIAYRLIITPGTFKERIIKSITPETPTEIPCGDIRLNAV

As to `COc1ccccc1O[C@@H](c1ccccc1)[C@@H]1CNCCO1` [(S,S)-MeNER, reference compound], in data set [1] (ratio of Ki values), the “NET selectivity DAT/NET” value is above 2000.

Take `[11CH3]Oc1ccccc1O[C@@H](c1ccccc1)[C@@H]1CNCCO1` [(S,S)-[^11C]MeNER]: the “ratios of uptake in NET-rich brain regions to striatum” value in data set [2] (90 min postinjection) was 1.4–1.6. Also, the thalamus-to-striatum uptake ratios in data set [2] (cynomolgus monkeys and baboons) is on record as 1.4–1.6. The hypothalamus-to-striatum uptake ratio in data set [3] was 2.5.

In the case of `[2H]C([2H])([18F])Oc1ccccc1O[C@@H](c1ccccc1)[C@H]1CNCCO1` [(S,S)-[^18F]FMeNER-D2], the thalamus-to-striatum binding ratio in data set [4] was ~ 1.5.

As for `[11CH3]c1ccccc1O[C@@H](c1ccccc1)[C@@H]1CNCCO1` [[^11C]1], the “highest ratios of uptake in NET-rich regions to that in caudate” value in data set [5] (45 min, anesthetized) is recorded as 1.30–1.45. In data set [5] (45 min, baseline, anesthetized), the “Ratio of uptake pons to caudate (peak)” value is on record as 1.40. Besides, in data set [5] (setting [9]), the “time of peak uptake of radioactivity in thalamus and pons” value lay within 15.5 to 27.5 min. For the same molecule, the “time to specific binding peak equilibrium (quasi-equilibrium)” value in data set [5] (after injection, both anesthetized and awake states) was “less than 1 h”. Further, the “half-time for clearance from peak uptake (T1/2), thalamus and pons” value in data set [5] (baseline, anesthetized) is recorded as ~ 105 min. Further, in data set [5] (setting [10]), the “time of peak uptake in caudate” value fell in the range of 18 to 35 min; the “time of peak uptake in midbrain and cerebellum” value was in the range of 9.5 to 18.5 min. In data set [6], the “effect of isoflurane anesthesia / awake state on binding kinetics” value is listed as “not significantly altered”. The “time of peak uptake” value in data set [6] (both awake and anesthetized monkey studies) lay in the range of 17.5 to 35 min.

Consider `[11CH3]c1ccccc1S[C@@H](c1ccccc1)[C@@H]1CNCCO1` [[^11C]4], for which the “displacement of radioactivity in the caudate in chase study with SERT ligand” value in data set [5] ((R,S)-citalopram HBr 1.5 mg/kg 40 min after injection) is “no displacement”. Also, the “time of peak uptake of radioactivity in thalamus and midbrain” value in data set [5] (setting [9]) was in the range of 27.5 to 45 min. Moreover, the “washout T1/2, thalamus and midbrain” value in data set [5] (baseline, anesthetized) is ~ 160 min. The “effect of isoflurane anesthesia / awake state on binding kinetics” value in data set [6] was “markedly decreased; also recorded: greatly decreased”.

As to `[18F]CCOc1ccccc1OC(c1ccccc1)C1CNCCO1` (centres unmarked) [[^18F]2], in data set [5] (baseline, anesthetized), the “Peak ratio of uptake cerebellum to caudate” value was 1.05, the “Peak ratio of uptake midbrain to caudate” value amounted to 1.13, the “Peak ratio of uptake thalamus to caudate” value came to 1.13 and the “time of peak uptake in all regions of interest” value is recorded as 15 min.

As to `[18F]CCCOc1ccccc1OC(c1ccccc1)C1CNCCO1` (centres unmarked) [[^18F]3], in data set [5] (baseline, anesthetized), the “Peak ratio of uptake cerebellum to caudate” value is listed as 0.95, the “Peak ratio of uptake midbrain to caudate” value is listed as 1.18, the “Peak ratio of uptake thalamus to caudate” value was 1.18 and the “time of peak uptake in all regions of interest” value is listed as 15 min.

For the molecule `Cc1ccccc1S[C@@H](c1ccccc1)[C@@H]1CNCCO1` [compound 4, (2S,3S)-2-[α-(2-Methylphenylthio)phenylmethyl]morpholine], the “times more potent than 1 for the NET” value in data set [1] (Ki ratio relative to 1) is 3.4 times. The “increase of log P7.4 on substitution of oxygen by sulfur” value in data set [7] amounted to 0.43. The “times more potent than 1 for the SERT” value in data set [8] is reported as 6.5 times.
